Rows were chosen to be rich in hits. Some 2.9% of all compounds tested hit in one or more screens of this group.
5HT1E antag: blocks the human 5-HT1E serotonin receptor. CHO 5-HT1E Ga15 NFAT-bla reporter, FRET, antagonist. inhibition, % at 6 µM. hit rate 0.99% among 65,000;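 active = inhibition above a set limit, the mean inhibition across every tested compound plus 3 SD, cut at about 29% in these data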;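 note: signal is the 460 over 535 nm emission ratio of beta-lactamase substrate; 0% = agonist plus DMSO wells and 100% = wells without agonist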
S1P1 ag pot: agonists and agonism potentiators of human S1P1 receptor; activation, % at 9.5 µM; hit rate 0.57% among 56,000; S1P1 CRE-bla cells, forskolin, beta-lactamase FRET, potentiator mode; S1P1 agonist co-added at EC20, 2 nM; 100% = saturating reference agonist, 0% = basal; AID 449; P21453;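 active = activation above a cutoff set at the mean activation of all tested compounds plus 3 SD, cut at about 54% in these data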;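 note: forskolin at 4 µM as EC80 and the EC20 agonist is SEW2871; 100% = SEW2871 at its EC100 plus forskolin at EC80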
HTR1E agonist: 5-HT1E (human) receptor agonism; P28566; CHO 5-HT1E Ga15 NFAT-bla reporter, FRET; 0% DMSO wells, 100% control agonist wells; activation, % at 6 µM; hit rate 0.69% among 65,000; AID 574;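 active = activation above a set limit, the screen-wide mean activation plus 3 SD, cut at about 8.5% in these data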;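 note: 100% = positive control agonist at 1 µM giving full maximal response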
5HT1a antag: 5-HT1a (human) receptor antagonism | CHO 5-HT1a Ga15 NFAT-bla reporter, antagonist mode | inhibition, % at 10 µM | hit rate 0.68% among 62,000;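 active = inhibition above the mean of all tested compounds plus 3 SD, cut at about 43% in these data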;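 note: receptor stimulated by 5-CT agonist at 100 nM near EC80; beta-lactamase reporter measured by ratiometric fluorescence of a cleavable substrate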
Target sequence (P08908 whole entry, looked up): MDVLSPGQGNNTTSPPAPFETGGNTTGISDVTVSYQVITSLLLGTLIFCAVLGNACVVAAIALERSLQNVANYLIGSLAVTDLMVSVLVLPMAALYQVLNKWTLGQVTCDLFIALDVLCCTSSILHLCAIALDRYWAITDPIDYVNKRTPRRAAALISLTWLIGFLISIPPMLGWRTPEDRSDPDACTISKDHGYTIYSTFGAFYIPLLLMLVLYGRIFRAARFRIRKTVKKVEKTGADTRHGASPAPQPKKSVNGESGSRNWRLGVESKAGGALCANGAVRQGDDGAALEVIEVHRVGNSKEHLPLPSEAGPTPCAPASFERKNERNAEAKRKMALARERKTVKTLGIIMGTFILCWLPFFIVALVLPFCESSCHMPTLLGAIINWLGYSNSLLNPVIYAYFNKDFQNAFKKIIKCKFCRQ
S1P3 agonist: activates the human S1P3 receptor | Q99500 | S1P3 NFAT-BLA reporter cells, agonism, FRET ratio; relative to 1 µM S1P, basal subtracted | activation, % at 4.5 µM | hit rate 0.1% among 60,000;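 active = activation above the screen-wide mean plus 3 SD, cut at about 4.5% in these data, passing the limit was not always enough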
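Benchmarks: high control 1 µM S1P / System: stable CHO line with human S1P3, Gα16, NFAT-BLA reporter / Dosing: single compound concentration, 4.5 µM final / Timing: 4 h compound at 37 °C, 2 h substrate at RT / Measured by: FRET β-lactamase substrate fluorescence, excitation 405 nm, 460/535 nm emission ratio, background-subtracted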
HTR1A agonist: agonists of human 5-HT1a serotonin receptor. hit rate 0.56% among 65,000. activation, % at 10 µM. P08908. CHO 5-HT1a Ga15 NFAT-bla reporter, FRET ratio; 0% basal, 100% maximal reference agonist;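 active = activation above the screen-wide mean activation plus 3 SD, cut at about 19% in these data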;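 note: 0% = DMSO wells and 100% = 5-CT at EC100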
* = called active by the depositor.

How did CC1CCc2nc(NC(=O)CSc3nc4ccccc4o3)sc2C1 (stereo unspecified) do in these assays?
5HT1E antag: -4; S1P1 ag pot: 76*; HTR1E agonist: 0; 5HT1a antag: -3; S1P3 agonist: 0; HTR1A agonist: -3

What do the screens show for `CCNC(=O)CSc1nc2ccccc2c(=O)n1CCCOC(C)C`?
5HT1E antag: -16; S1P1 ag pot: -8; HTR1E agonist: 1; 5HT1a antag: 0; S1P3 agonist: 0; HTR1A agonist: -3

How did N#Cc1c(N)nc2c(c1-c1ccccc1)CCCC2 do in these assays?
5HT1E antag: 6; S1P1 ag pot: -38; HTR1E agonist: 1; 5HT1a antag: 2; S1P3 agonist: 1; HTR1A agonist: -2

Results for c1cc2c(cc1C1=Nn3c(nnc3C3CCCCC3)SC1)OCO2 ?
5HT1E antag: 32*; S1P1 ag pot: -13; HTR1E agonist: -2; S1P3 agonist: -2; HTR1A agonist: 1

What do the screens show for `CCC(CC)C(=O)Nc1cc(C)c2c(=O)oc3ccccc3c2n1`?
5HT1E antag: 31*; S1P1 ag pot: -28; HTR1E agonist: 0; 5HT1a antag: -51; S1P3 agonist: 0; HTR1A agonist: 2

Results for O=C(CCN1CCN(c2ccccc2F)CC1)Nc1ccccc1F ?
5HT1E antag: -7; S1P1 ag pot: -24; HTR1E agonist: 1; 5HT1a antag: 32; S1P3 agonist: -1; HTR1A agonist: -1

What do the screens show for `OC(COc1ccc2c(c1)OCO2)CN1CCc2ccccc2C1` (stereo unspecified)?
5HT1E antag: -1; S1P1 ag pot: 15; HTR1E agonist: 0; 5HT1a antag: 23; S1P3 agonist: 0; HTR1A agonist: 2

How did CC(=O)c1cc2c(cc1NC(=O)CN1CCN(c3cccc(C(F)(F)F)c3)CC1)OCO2 do in these assays?
5HT1E antag: -8; HTR1E agonist: 1; 5HT1a antag: -6; HTR1A agonist: -1

How did COc1ccc(CNc2nc(-c3cccnc3)nn2C(=O)c2cccs2)cc1 do in these assays?
5HT1E antag: 31*; S1P1 ag pot: 7; HTR1E agonist: 0; 5HT1a antag: 36; S1P3 agonist: -1; HTR1A agonist: 0

How did Cc1cc(N2CCN(c3nc4ccccc4s3)CC2)n2ncnc2n1 do in these assays?
5HT1E antag: 1; S1P1 ag pot: 58*; HTR1E agonist: 2; 5HT1a antag: -7; S1P3 agonist: 0; HTR1A agonist: 3

How did CC1(C)CC(=O)C(C=Nc2ccc3[nH]ncc3c2)=C(O)C1 do in these assays?
5HT1E antag: 18; S1P1 ag pot: 99*; HTR1E agonist: 0; 5HT1a antag: 17; S1P3 agonist: -2; HTR1A agonist: -3

How did C#CC1(O)CC(C)N(C)C(C)C1 (stereo unspecified) do in these assays?
5HT1E antag: -3; S1P1 ag pot: -2; HTR1E agonist: 0; 5HT1a antag: -9; S1P3 agonist: -1; HTR1A agonist: -3

Results for CCOc1cc(S(=O)(=O)NCc2ccco2)c(OCC)cc1-n1cnnn1 ?
5HT1E antag: -8; S1P1 ag pot: -22; HTR1E agonist: 0; 5HT1a antag: -14; S1P3 agonist: 0; HTR1A agonist: -3

Results for O=C(NC1CCCCC1)C(c1cccs1)N(Cc1cccs1)C(=O)c1ccco1 (stereo unspecified) ?
5HT1E antag: 0; S1P1 ag pot: -15; HTR1E agonist: -1; 5HT1a antag: 50*; S1P3 agonist: -1; HTR1A agonist: 0

Results for CCCOc1ccccc1Nc1nnc(C)c(=O)[nH]1 ?
5HT1E antag: -2; S1P1 ag pot: -10; HTR1E agonist: 1; 5HT1a antag: -16; S1P3 agonist: 0; HTR1A agonist: 0

Results for Cc1nc2ccccc2c2oc(C(=O)NCc3ccccn3)cc12 ?
5HT1E antag: -1; S1P1 ag pot: -36; HTR1E agonist: 0; 5HT1a antag: 1; S1P3 agonist: -1; HTR1A agonist: 34*

How did Cc1cc(NCCN2CCOCC2)n2nc(C)c(-c3ccccc3)c2n1 do in these assays?
5HT1E antag: 24; S1P1 ag pot: 8; HTR1E agonist: 0; 5HT1a antag: 10; S1P3 agonist: -2; HTR1A agonist: -1

Results for c1ccc(-n2nc3c(ccc4cnnc43)[nH]2)cc1 ?
5HT1E antag: 2; S1P1 ag pot: -20; HTR1E agonist: -1; 5HT1a antag: 12; S1P3 agonist: 0; HTR1A agonist: -1

How did CCCCc1nc(SCC(=O)Nc2ccc(S(N)(=O)=O)cc2)n[nH]1 do in these assays?
5HT1E antag: 0; S1P1 ag pot: -11; HTR1E agonist: 14*; 5HT1a antag: -5; S1P3 agonist: 2; HTR1A agonist: -1

What do the screens show for `O=C(O)Cn1c(SC2CCCCC2)nc2ccccc21`?
5HT1E antag: -16; S1P1 ag pot: -11; HTR1E agonist: 0; 5HT1a antag: -1; S1P3 agonist: 0; HTR1A agonist: 19*

How did COc1ccc(CCNc2nc(C)nc3c2oc2ccccc23)cc1OC do in these assays?
5HT1E antag: 8; HTR1E agonist: -1; 5HT1a antag: 11; HTR1A agonist: 0

What do the screens show for `O=C1C2=C(Nc3ccccc3SC2c2ccco2)c2ccccc21` (stereo unspecified)?
5HT1E antag: 8; S1P1 ag pot: 9; HTR1E agonist: 0; 5HT1a antag: 70*; S1P3 agonist: -2; HTR1A agonist: -1

Results for COc1ccc(CCNS(=O)(=O)c2cccc(C(=O)O)c2)cc1OC ?
5HT1E antag: 12; S1P1 ag pot: 6; HTR1E agonist: -1; 5HT1a antag: -12; S1P3 agonist: -1; HTR1A agonist: -2

What do the screens show for `CCCCS(=O)(=O)/C=C\C1C2C=CC(C2)C1S(=O)(=O)CCCC` (stereo unspecified)?
5HT1E antag: 6; S1P1 ag pot: -17; HTR1E agonist: 0; 5HT1a antag: 2; S1P3 agonist: -1; HTR1A agonist: -2

What do the screens show for `Cc1ccc(C(=O)CSC2=C(C#N)C(c3ccco3)C3=C(CC(C)(C)CC3=O)N2)cc1` (stereo unspecified)?
5HT1E antag: 10; S1P1 ag pot: 11; HTR1E agonist: 2; 5HT1a antag: -3; S1P3 agonist: -1; HTR1A agonist: -3

Results for Cc1cccc(C)c1NC(=O)Cn1c(=O)n(CCCC(=O)NCc2ccco2)c(=O)c2sccc21 ?
5HT1E antag: 3; S1P1 ag pot: -2; HTR1E agonist: -1; 5HT1a antag: 13; S1P3 agonist: 0; HTR1A agonist: 1

What do the screens show for `Cc1ccc(-c2csc3nnc(SCC(=O)Nc4cccc(C)n4)n23)cc1`?
5HT1E antag: 12; S1P1 ag pot: 2; HTR1E agonist: -2; 5HT1a antag: 15; S1P3 agonist: -1; HTR1A agonist: -1

How did Cc1ccc(-c2csc(/C(C#N)=C(\O)CN3CCN(C(=O)c4ccco4)CC3)n2)cc1 do in these assays?
5HT1E antag: -4; S1P1 ag pot: -18; HTR1E agonist: 0; 5HT1a antag: -1; S1P3 agonist: -1; HTR1A agonist: 0

High-throughput results deposited in PubChem by The Scripps Research Institute Molecular Screening Center.
